Key:
Assay type in all cases: functional
Rattus norvegicus [1] = experiment: Antihyperlipidemic activity in diet-induced hyperlipidemic rat model assessed as serum total cholesterol level at 40 mg/kg, po administered once daily in morning through gastric intubation for 14 days measured after 4 hrs of last dose
Outline: (§1)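 Male Charles Foster albino rats (200–250 g) fed a hyperlipidemic diet. Compound suspended in 5% EtOH/saline, given by gastric intubation each morning for 14 days; controls got vehicle. Killed 4 h after the last dose, serum taken by cardiac puncture. TC by Abell method, TG by Gottfried–Rosenberg, HDL-C by kit. LDL-C and VLDL-C by Friedewald calculation. Atherogenic index = (TC−HDL-C)/HDL-C. Mean ± SEM, n=6, t-test.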

Rattus norvegicus [2] = experiment: Antihyperlipidemic activity in diet-induced hyperlipidemic rat model assessed as serum triglyceride level at 40 mg/kg, po administered once daily in morning through gastric intubation for 14 days measured after 4 hrs of last dose; outline: as §1
Rattus norvegicus [3] = experiment: Antihyperlipidemic activity in diet-induced hyperlipidemic rat model assessed as serum VLDLC level at 40 mg/kg, po administered once daily in morning through gastric intubation for 14 days measured after 4 hrs of last dose; outline: as §1
Rattus norvegicus [4] = experiment: Antihyperlipidemic activity in diet-induced hyperlipidemic rat model assessed as ratio of HDLC to serum total cholesterol level at 40 mg/kg, po administered once daily in morning through gastric intubation for 14 days measured after 4 hrs of last dose
Rattus norvegicus [5] = experiment: Antihyperlipidemic activity in diet-induced hyperlipidemic rat model assessed as serum LDLC level at 40 mg/kg, po administered once daily in morning through gastric intubation for 14 days measured after 4 hrs of last dose; outline: as §1
Rattus norvegicus [6] = experiment: Antihyperlipidemic activity in diet-induced hyperlipidemic rat model assessed as serum HDLC level at 40 mg/kg, po administered once daily in morning through gastric intubation for 14 days measured after 4 hrs of last dose; outline: as §1
Rattus norvegicus [7] = experiment: Antihyperlipidemic activity in Triton-induced hyperlipidemic rat model assessed as serum triglyceride level at 75 mg/kg, po administered for 2 days through gastric intubation immediately and 20 hrs after triton challenge measured after 4 hrs of last dose
Outline: (§2)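 Male Charles Foster albino rats (200–250 g), fasted 24 h, given Triton 400 mg/kg ip in saline. Compound given orally by gastric intubation right after Triton and again 20 h later. Killed by decapitation 4 h after the second dose. Serum separated and stored at −20°. Total cholesterol by Abell method, triglycerides by Gottfried–Rosenberg, total lipid by Frings–Dunn. Mean ± SEM, n=6, Student's t-test versus control.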

Rattus norvegicus [8] = experiment: Antihyperlipidemic activity in Triton-induced hyperlipidemic rat model assessed as serum total lipid level at 75 mg/kg, po administered for 2 days through gastric intubation immediately and 20 hrs after triton challenge measured after 4 hrs of last dose; outline: as §2
Rattus norvegicus [9] = experiment: Antihyperlipidemic activity in diet-induced hyperlipidemic rat model assessed as atherogenic index at 40 mg/kg, po administered once daily in morning through gastric intubation for 14 days measured after 4 hrs of last dose; outline: as §1
Rattus norvegicus [10] = experiment: Antihyperlipidemic activity in Triton-induced hyperlipidemic rat model assessed as serum total cholesterol level at 75 mg/kg, po administered for 2 days through gastric intubation immediately and 20 hrs after triton challenge measured after 4 hrs of last dose; outline: as §2

Row | SMILES | Activity (Rattus norvegicus [1]) | Activity (Rattus norvegicus [2]) | Activity (Rattus norvegicus [3]) | Ratio (Rattus norvegicus [4]) | Activity (Rattus norvegicus [5]) | Activity (Rattus norvegicus [6]) | Activity (Rattus norvegicus [7]) | Activity (Rattus norvegicus [8]) | AI (Rattus norvegicus [9]) | Activity (Rattus norvegicus [10])
1 | COc1cc(O)cc2c1C(=O)C(O)(Cc1ccc(O)cc1)O2 (stereo unspecified) [CARPUSIN] | 350.6 mg/dL | 190 mg/dL | 41.1 mg/dL | 0.09 | 292.8 mg/dL | 32 mg/dL |  |  |  | 
2 | O=C1C[C@@H](c2ccc(O)cc2)Oc2cc(O)ccc21 [LIQUIRTIGENIN] | 323.2 mg/dL | 198.1 mg/dL | 39.6 mg/dL | 0.11 | 245.7 mg/dL | 38.01 mg/dL | 572.9 mg% | 837.3 mg% | 7.5 | 406.7 mg%
